This note sets out measurements from ChEMBL document CHEMBL1926530, “Novel pyrazolo[1,5-a]pyridines as p110α-selective PI3 kinase inhibitors: Exploring the benzenesulfonohydrazide SAR” (Bioorg Med Chem, 2012).

≈ marks a conversion by molar mass, not a printed value.

Data set [1] concerns the target Dual specificity mitogen-activated protein kinase kinase 1 (Homo sapiens) (UniProt Q02750). Briefly: Inhibition of MKK1 assessed as residual activity at 1 uM.
A short description of data set [2]: Inhibition of PKA assessed as residual activity at 10 uM.
The target in data set [3] is Phosphatidylinositol 4,5-bisphosphate 3-kinase catalytic subunit beta isoform (Homo sapiens, UniProt P42338). The data set can be described thus: Inhibition of recombinant PI3K p110beta using L-alpha-phosphatidylinositol as substrate and [gamma33P]ATP after 60 mins by thin layer chromatographic technique. In short, it runs like this:
(§1)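 In-house recombinant enzyme (0.1 µg) with L-α-phosphatidylinositol in 40 mM Tris-HCl pH 7.4, 200 mM NaCl, 1 mM EDTA; DMSO 1% final. Started with 5 mM MgCl₂, 100 µM ATP plus [γ-³³P]ATP; 1 h at room temperature, stopped with 1 M HCl. Lipids extracted, separated by TLC, phosphorimaged. Nine inhibitor concentrations; two experiments, IC50 averaged.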

Data set [4] addresses Insulin receptor (Homo sapiens) (UniProt P06213). The data set can be described thus: Inhibition of IR assessed as residual activity at 10 uM.
In data set [5] the target is Dual specificity mitogen-activated protein kinase kinase 1 (Homo sapiens) (UniProt Q02750). Briefly: Inhibition of MKK1 assessed as residual activity at 10 uM.
Dual specificity mitogen-activated protein kinase kinase 1 (Homo sapiens), sequence (Q02750 whole entry): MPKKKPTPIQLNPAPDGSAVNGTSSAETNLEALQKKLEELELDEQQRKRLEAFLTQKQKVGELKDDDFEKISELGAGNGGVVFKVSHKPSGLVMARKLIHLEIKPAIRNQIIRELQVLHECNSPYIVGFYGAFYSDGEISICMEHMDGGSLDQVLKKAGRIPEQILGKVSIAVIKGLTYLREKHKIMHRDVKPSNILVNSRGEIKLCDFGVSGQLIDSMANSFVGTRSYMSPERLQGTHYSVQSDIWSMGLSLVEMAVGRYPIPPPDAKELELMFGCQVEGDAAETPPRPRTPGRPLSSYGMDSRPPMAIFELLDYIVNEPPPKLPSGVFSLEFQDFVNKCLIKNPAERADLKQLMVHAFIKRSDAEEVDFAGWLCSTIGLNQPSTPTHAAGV
A short description of data set [6]: Cytotoxicity against human NZOV9 cells harboring PI3K p110alpha Y1021C mutant assessed as inhibition of [3H]thymidine incorporation measured after 5 days. The format is functional, cell-based. In short, it runs like this:
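Early-passage lines grown in α-MEM with insulin, transferrin, selenite and 5% FBS. Wells seeded with 1000 cells; inhibitor in dilution steps up to a maximum of 20. Five days under 5% O₂/5% CO₂/90% N₂, ³H-thymidine added for the last 6 h. Duplicates per dose; fit y = y₀ + ae^−bx; IC50 = 50% reduction in incorporation.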
In general terms: Uptake of a labelled nucleoside into DNA is a usual measure of proliferation.

Data set [7] in a line: Aqueous solubility of the compound. In kind it is physicochemical. The note with it: water. In short, it runs like this: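 Solid mixed with water to make 2 mM, sonicated 15 min, centrifuged 13000 rpm for 6 min. Clear supernatant diluted 2-fold with water, recentrifuged and injected on HPLC. Peak area compared with a DMSO standard solution of the compound, correcting for dilution and injection volume.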

For data set [8], the target named is Ribosomal protein S6 kinase alpha-1 (Homo sapiens) (UniProt Q15418). Briefly: Inhibition of RSK1 assessed as residual activity at 10 uM.
Ribosomal protein S6 kinase alpha-1 (Homo sapiens), sequence (Q15418 whole entry): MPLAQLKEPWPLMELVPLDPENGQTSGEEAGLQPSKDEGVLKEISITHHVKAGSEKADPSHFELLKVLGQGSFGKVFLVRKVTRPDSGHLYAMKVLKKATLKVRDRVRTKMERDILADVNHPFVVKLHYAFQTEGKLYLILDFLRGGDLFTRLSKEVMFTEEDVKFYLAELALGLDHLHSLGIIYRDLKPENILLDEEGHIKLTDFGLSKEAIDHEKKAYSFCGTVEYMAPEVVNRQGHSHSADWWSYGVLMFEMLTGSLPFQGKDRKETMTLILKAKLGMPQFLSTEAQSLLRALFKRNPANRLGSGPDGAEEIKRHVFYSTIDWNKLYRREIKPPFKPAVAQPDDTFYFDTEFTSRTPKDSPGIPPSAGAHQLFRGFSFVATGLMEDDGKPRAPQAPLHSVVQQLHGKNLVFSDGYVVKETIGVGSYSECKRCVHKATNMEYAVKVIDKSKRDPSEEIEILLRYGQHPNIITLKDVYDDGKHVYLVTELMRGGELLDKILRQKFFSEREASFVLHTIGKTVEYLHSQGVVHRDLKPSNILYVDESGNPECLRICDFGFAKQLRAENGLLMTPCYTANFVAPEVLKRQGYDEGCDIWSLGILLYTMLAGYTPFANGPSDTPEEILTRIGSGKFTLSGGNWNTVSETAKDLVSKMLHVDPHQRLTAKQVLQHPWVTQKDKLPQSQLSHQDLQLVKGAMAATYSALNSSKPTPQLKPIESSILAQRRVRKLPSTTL
The target in data set [9] is Serine/threonine-protein kinase mTOR (Homo sapiens, UniProt P42345). The data set can be described thus: Inhibition of mTOR.
The nature of data set [10]: AUC (0 to infinity) in CD1 mouse at 10 mg/kg, ip. The format is ADME, organism-based. Details: time infinity, dose 10 mg/kg, route intraperitoneal. The note with it: plasma. The gist of the method: (§2)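 Age-matched specific pathogen-free male CD-1 mice; single 10 mg/kg i.p. dose in 5% DMSO, 45% PEG-400, 20% 2-hydroxypropyl-β-cyclodextrin, 30% water. Blood sampled at multiple times post-dose; plasma taken after centrifugation (10 min, 6000 rpm, 20 °C). Plasma analysed by LC-MS/MS; parameters from non-compartmental analysis.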

Data set [11] has as its target Phosphatidylinositol 4,5-bisphosphate 3-kinase catalytic subunit alpha isoform (Homo sapiens, UniProt P42336, H1047R). The data set can be described thus: Inhibition of PI3K […] H1047R mutant-mediated PKB phosphorylation at Ser473 in human HCT116 cells after 15 mins by immunoblot analysis. The format is cell-based, HCT-116. The gist of the method:
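HCT-116 cells in MEM alpha with 10% FBS and penicillin/streptomycin, seeded, grown 1 day, then starved overnight serum-free. Inhibitor in DMSO (0.1% final) at varying concentrations for 15 min, then 500 nM insulin for 5 min. Lysates immunoblotted for phospho-PKB at Ser473 or Thr308.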

Data set [12] addresses Insulin receptor (Homo sapiens) (UniProt P06213). The data set can be described thus: Inhibition of IR assessed as residual activity at 1 uM.
In data set [13] the target is Mitogen-activated protein kinase 14 (Homo sapiens) (UniProt Q16539). Briefly: Inhibition of p38alpha assessed as residual activity at 10 uM.
Mitogen-activated protein kinase 14 (Homo sapiens), sequence (Q16539 whole entry): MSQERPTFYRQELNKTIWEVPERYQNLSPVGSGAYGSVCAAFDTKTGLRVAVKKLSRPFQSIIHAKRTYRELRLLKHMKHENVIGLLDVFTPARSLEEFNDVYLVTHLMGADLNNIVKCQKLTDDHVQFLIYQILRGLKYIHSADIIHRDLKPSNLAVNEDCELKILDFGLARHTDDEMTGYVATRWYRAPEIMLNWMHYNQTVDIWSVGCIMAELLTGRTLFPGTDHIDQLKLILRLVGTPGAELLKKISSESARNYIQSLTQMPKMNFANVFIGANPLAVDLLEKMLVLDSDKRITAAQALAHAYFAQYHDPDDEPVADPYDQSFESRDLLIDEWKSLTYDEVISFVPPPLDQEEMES
The nature of data set [14]: Tmax in CD1 mouse at 10 mg/kg, ip. In kind it is ADME, organism-based. Details: dose 10 mg/kg, route intraperitoneal. As to conditions: in vivo. The gist of the method: as §2
The target of data set [15] is Misshapen-like kinase 1 (Homo sapiens) (UniProt Q8N4C8). Briefly: Inhibition of MINK1 assessed as residual activity at 10 uM.
The nature of data set [16]: Terminal half life in CD1 mouse at 10 mg/kg, ip. The format is ADME, organism-based. As to conditions: in vivo, read-out: beta t1/2 (converted). On the set-up: dose 10 mg/kg, route intraperitoneal. In short, it runs like this:
as §2

The next data set concerns Mus musculus. Briefly: Toxicity in Rag1 knockout mouse xenografted with human HCT116 cells assessed as body weight loss at 40 mg/kg, ip QD measured on day 7 relative to untreated control. The format is organism-based, HCT-116. The note with it: in vivo. Details: dose 40 mg/kg, route intraperitoneal. The gist of the method: (§3)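 Male Rag1−/− mice (age-matched, SPF) inoculated s.c. with 5 × 10⁶ HCT-116 cells in PBS. Dosing started at ~150 mm³ tumours: q.d. i.p. in 7.5% DMSO, 42.5% PEG-400, 20% 2-hydroxypropyl-β-cyclodextrin, 30% water; controls received vehicle. Volume = (L × w²) × π/6, measured three times weekly; bodyweight daily. Treatment stopped if mean weight loss >15%; 1-way ANOVA with Holm–Sidak.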
(In general: A xenograft is tissue or cells of one species grown in another, often human tumour cells in immunodeficient mice.)

Data set [17] concerns the target Phosphatidylinositol 4,5-bisphosphate 3-kinase catalytic subunit alpha isoform (Homo sapiens, UniProt P42336). Briefly: Inhibition of recombinant PI3K p110alpha using L-alpha-phosphatidylinositol as substrate and [gamma33P]ATP after 60 mins by thin layer chromatographic technique. In short, it runs like this: as §1
In data set [18] the target is High affinity nerve growth factor receptor (Homo sapiens) (UniProt P04629). The data set can be described thus: Inhibition of TrkA assessed as residual activity at 1 uM.
The target of data set [19] is Phosphatidylinositol 4,5-bisphosphate 3-kinase catalytic subunit alpha isoform (Homo sapiens, UniProt P42336, E545K). The data set can be described thus: Inhibition of recombinant PI3K p110alpha E545K mutant using L-alpha-phosphatidylinositol as substrate and [gamma33P]ATP after 60 mins by thin layer chromatographic technique.
Phosphatidylinositol 4,5-bisphosphate 3-kinase catalytic subunit alpha isoform (Homo sapiens, UniProt P42336, E545K), sequence (P42336 whole entry E545K, canonical isoform): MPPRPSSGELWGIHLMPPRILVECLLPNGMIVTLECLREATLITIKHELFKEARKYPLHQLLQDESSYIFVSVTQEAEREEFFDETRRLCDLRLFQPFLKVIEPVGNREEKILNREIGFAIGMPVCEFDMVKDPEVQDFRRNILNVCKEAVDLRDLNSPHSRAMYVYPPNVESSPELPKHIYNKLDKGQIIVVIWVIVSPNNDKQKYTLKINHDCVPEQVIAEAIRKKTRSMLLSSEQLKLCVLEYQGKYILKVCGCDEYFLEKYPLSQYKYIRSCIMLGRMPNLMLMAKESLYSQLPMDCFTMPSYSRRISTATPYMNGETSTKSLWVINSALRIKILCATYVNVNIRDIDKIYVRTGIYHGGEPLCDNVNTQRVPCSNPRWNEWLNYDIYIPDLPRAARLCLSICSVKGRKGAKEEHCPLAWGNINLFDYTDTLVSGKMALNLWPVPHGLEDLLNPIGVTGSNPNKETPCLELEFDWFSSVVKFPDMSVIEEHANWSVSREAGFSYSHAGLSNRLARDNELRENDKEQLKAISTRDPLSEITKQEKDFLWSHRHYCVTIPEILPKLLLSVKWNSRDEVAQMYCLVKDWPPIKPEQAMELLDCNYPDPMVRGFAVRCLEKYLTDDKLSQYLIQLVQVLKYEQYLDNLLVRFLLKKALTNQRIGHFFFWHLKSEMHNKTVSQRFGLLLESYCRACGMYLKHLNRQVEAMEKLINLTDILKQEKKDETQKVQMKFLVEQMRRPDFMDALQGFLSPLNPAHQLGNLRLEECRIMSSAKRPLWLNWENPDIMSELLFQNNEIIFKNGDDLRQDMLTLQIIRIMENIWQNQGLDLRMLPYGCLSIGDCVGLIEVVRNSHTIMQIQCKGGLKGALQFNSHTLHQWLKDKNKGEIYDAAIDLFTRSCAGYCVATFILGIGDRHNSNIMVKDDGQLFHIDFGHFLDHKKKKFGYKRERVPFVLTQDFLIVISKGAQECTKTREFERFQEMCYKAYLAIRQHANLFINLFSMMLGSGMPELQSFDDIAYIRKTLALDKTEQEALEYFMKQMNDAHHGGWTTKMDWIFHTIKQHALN
The target of data set [20] is Ribosomal protein S6 kinase alpha-1 (Homo sapiens) (UniProt Q15418). The data set can be described thus: Inhibition of RSK1 assessed as residual activity at 1 uM.
The next data set deals with SK-OV-3. Briefly: Antitumor activity against human SKOV3 cells xenografted in nude NIH3 mouse assessed as tumor growth delay at 30 mg/kg, ip QD administered for 14 days relative to untreated control. The format is functional. As to conditions: SK-OV-3, ip, 336 h, route intraperitoneal, read-out: GI. In short, it runs like this:
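Female NIH III nude mice (age-matched, SPF) inoculated s.c. with 5 × 10⁶ SK-OV-3 cells in PBS. Dosing from ~150 mm³ tumours, 30 mg/kg i.p. q.d. for 14 days in 7.5% DMSO/42.5% PEG-400/20% 2-hydroxypropyl-β-cyclodextrin/30% water; vehicle controls. Volume (L × w²) × π/6 three times weekly; bodyweight daily; culled above 20% weight loss; 1-way ANOVA, Holm–Sidak.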

In another data set the test system is HCT-116. The data set can be described thus: Antitumor activity against human HCT116 cells xenografted in Rag1knockout mouse assessed as tumor growth delay at 40 mg/kg, ip QD measured on day 7 relative to untreated control. The format is functional. The note with it: route intraperitoneal. The gist of the method: as §3

Insulin receptor (Homo sapiens), sequence (P06213 28-758 limits assumed): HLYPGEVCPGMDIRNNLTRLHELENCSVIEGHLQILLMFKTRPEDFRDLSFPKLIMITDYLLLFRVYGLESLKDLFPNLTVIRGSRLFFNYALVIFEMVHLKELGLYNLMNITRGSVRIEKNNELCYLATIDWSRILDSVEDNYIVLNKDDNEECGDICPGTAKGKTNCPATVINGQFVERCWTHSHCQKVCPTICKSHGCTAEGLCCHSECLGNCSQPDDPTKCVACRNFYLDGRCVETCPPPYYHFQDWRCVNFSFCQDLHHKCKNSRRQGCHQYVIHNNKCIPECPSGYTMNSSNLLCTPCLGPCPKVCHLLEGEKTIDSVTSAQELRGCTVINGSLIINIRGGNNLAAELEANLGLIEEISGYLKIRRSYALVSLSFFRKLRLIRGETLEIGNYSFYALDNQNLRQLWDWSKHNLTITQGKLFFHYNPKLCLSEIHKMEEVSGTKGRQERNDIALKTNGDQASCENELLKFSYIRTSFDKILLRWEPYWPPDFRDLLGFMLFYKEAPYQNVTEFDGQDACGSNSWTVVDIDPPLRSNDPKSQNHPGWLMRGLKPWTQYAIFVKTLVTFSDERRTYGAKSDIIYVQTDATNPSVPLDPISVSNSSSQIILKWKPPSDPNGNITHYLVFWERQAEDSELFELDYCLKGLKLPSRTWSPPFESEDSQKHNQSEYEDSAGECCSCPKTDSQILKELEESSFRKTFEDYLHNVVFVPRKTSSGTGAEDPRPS
Insulin receptor (Homo sapiens), sequence (P06213 763-1382 limits assumed): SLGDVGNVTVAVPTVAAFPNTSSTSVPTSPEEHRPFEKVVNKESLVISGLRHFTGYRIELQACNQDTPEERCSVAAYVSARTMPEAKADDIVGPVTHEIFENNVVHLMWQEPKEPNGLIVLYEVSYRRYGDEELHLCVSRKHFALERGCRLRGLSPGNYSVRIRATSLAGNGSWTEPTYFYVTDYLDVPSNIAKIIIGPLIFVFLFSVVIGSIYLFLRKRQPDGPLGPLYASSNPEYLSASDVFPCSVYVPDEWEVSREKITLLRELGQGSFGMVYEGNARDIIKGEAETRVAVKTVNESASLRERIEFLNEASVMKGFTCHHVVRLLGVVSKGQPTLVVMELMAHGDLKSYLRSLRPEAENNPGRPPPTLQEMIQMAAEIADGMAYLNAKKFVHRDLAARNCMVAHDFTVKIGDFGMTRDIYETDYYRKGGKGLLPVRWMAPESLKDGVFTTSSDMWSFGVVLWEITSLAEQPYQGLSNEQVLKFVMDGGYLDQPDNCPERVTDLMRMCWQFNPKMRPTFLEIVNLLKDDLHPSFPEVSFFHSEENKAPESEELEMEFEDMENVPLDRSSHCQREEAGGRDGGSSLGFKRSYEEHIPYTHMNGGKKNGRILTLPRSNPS
Phosphatidylinositol 4,5-bisphosphate 3-kinase catalytic subunit alpha isoform (Homo sapiens, UniProt P42336), sequence (P42336 whole entry, canonical isoform): as the sequence (P42336 whole entry E545K, canonical isoform) above, with K545E counted along it

A word on the IC50: it is the point on the concentration scale where inhibition reaches its midpoint. The solubility is the concentration that dissolves in the medium under given conditions. Lower therefore signals little dissolved substance. As a reminder, the AUC(0-inf) is the area under the concentration-time curve extrapolated to infinity. A word on the Tmax: it is the time at which the peak concentration occurs. As for `Cc1ccc([N+](=O)[O-])cc1S(=O)(=O)N(CCO)/N=C/c1cnn2ccc(C#N)cc12`, the Activity amounted to 65% in [1]; 8% in data set [2]; 14% in data set [4]; 5% in data set [5]; 5% in [8]; 76% in data set [12]. In addition, the Activity is 13% in data set [13]; 2% in [15]; greater than 15% in the data set on Mus musculus; 73% in data set [18]; 18% in [20]; 43.8% in the data set with HCT-116. Further, the IC50 in data set [3] stood at 51 nM; in data set [6], 140 nM; in [9], 234 nM; in data set [11], 82 nM; in data set [17], 1.3 nM; in data set [19], 0.8 nM. The compound further had a solubility in [7] of 1.2 µg/mL (≈ 2.8 µM). The AUC(0-inf) in data set [10] was determined as 3.16 µM·h. The Tmax in [14] was 5 min. In data set [16], the half-life is 67.8 min. Also, the inhibition in vivo at 30 mg/kg in the data set on SK-OV-3 is 49.9%.
